Calls of active or inactive are those of the source. The calls are words filed in the database; no cut-off is given here.
What was measured:
Protein smoothened [1] = molecular target: Protein smoothened (Homo sapiens, UniProt Q99835, V404M); experiment: Displacement of [3H]-cyclopamine from SMO V404M mutant in gefitinib resistant human HCC827 cells by scintillation counting
[2] = system: Protein smoothened (Homo sapiens), Q99835 [V404M]; experiment: Inhibition of SMO V404M mutant in gefitinib resistant human HCC827 cells assessed as decrease in GLI1 activity at 60 uM by GLI1 luciferase reporter assay relative to control
Procedure, shortened: (§1)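 HCC827-GR cells seeded serum-free, cotransfected at 50% confluence with GLI1-firefly luciferase reporter plus pRL-TK Renilla (Lipofectamine 2000, triplicate); after 8 h medium switched to compound, with or without 100 nM SAG; about 48 h post-transfection dual-luciferase read; firefly normalized to Renilla as fold over control; three independent experiments.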

[3] = system: Protein smoothened (Homo sapiens), Q99835 [V404M]; experiment: Inhibition of SMO V404M mutant in gefitinib resistant human HCC827 cells assessed as decrease in GLI1 activity at 2 to 60 uM in presence of SMO agonist SAG by GLI1 luciferase reporter assay; procedure, shortened: as §1
[4] = system: Protein smoothened (Homo sapiens), Q99835 [V404M]; experiment: Inhibition of SMO V404M mutant in gefitinib resistant human HCC827 cells assessed as decrease in GLI1 activity at 2 uM by GLI1 luciferase reporter assay relative to control; procedure, shortened: as §1
[5] = system: Protein smoothened (Homo sapiens), Q99835 [V404M]; experiment: Inhibition of SMO V404M mutant in gefitinib resistant human HCC827 cells assessed as decrease in GLI1 activity by GLI1 luciferase reporter assay; procedure, shortened: as §1
HCC827 [6] = experiment: Antitumor activity against gefitinib resistant human HCC827 cells xenografted in balb/c athymic nu/nu mouse assessed as decrease in tumor size at 15 mg/kg/day, po in presence of gefitinib; format: functional, organism-based
Procedure, shortened: (§2)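 HCC827 s.c. xenografts (10^7 cells in Matrigel) in female balb/c nu/nu mice made gefitinib-resistant by 3-weekly escalating oral gefitinib (18.7–150 mg/kg/day); gefitinib then continued at its last maximal dose with oral compound at fixed daily dose; tumor volume by calipers (π/6 × larger × smaller²) and body weight on alternate days.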

Homo sapiens = species on record: Homo sapiens; experiment: Inhibition of MET/SMO V404M mutant in gefitinib resistant human HCC827 cells assessed as decrease in vimentin expression at 0.05 to 0.1 uM after 72 hrs by Western blotting method
[7] = molecular target: Hepatocyte growth factor receptor (Homo sapiens) (UniProt P08581); experiment: Inhibition of MET phosphorylation at Tyr1234/1235 in gefitinib resistant human HCC827 cells at 0.05 to 0.1 uM after 72 hrs by Western blotting method
Procedure, shortened: (§3)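 HCC827-GR cells treated 72 h; lysates in RIPA or Tween-20 buffer, protein equalized by Bradford, Western blotting with antibodies to p-MAPK44/42 (Thr202/Tyr204), MAPK, p-AKT (Ser473), AKT, p-MET (Tyr1234/1235), MET, SMO, GLI1, α-tubulin; ECL detection; triplicate.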

Protein smoothened [8] = molecular target: Protein smoothened (Homo sapiens, UniProt Q99835); experiment: Displacement of [3H]-cyclopamine from human wild-type SMO receptor expressed in HEK293T cell membranes by liquid scintillation spectrometry; design: species or system HEK-293T
HCC827 [9] = experiment: Effect on total MAPK levels in gefitinib resistant human HCC827 cells at 0.05 to 0.1 uM after 72 hrs by Western blotting method; format: ADME, cell-based; conditions: hcc827, 72 h; procedure, shortened: as §3
HCC827 [10] = experiment: Effect on total AKT levels in gefitinib resistant human HCC827 cells at 0.05 to 0.1 uM after 72 hrs by Western blotting method; format: ADME, cell-based; conditions: hcc827, 72 h; procedure, shortened: as §3
HCC827 [11] = experiment: Antitumor activity against gefitinib resistant human HCC827 cells xenografted in balb/c athymic nu/nu mouse assessed as decrease in tumor size at 15 mg/kg/day, po in presence of gefitinib
HCC827 [12] = experiment: Antiproliferative activity against gefitinib resistant EGFR-mutated human HCC827 cells after 72 hrs by MTT assay; format: functional, cell-based; conditions: for IC50: HCC827, 72 h
HCC827 [13] = experiment: Downregulation of SMO expression in gefitinib resistant human HCC827 cells at 0.05 to 0.1 uM after 72 hrs by Western blotting method; format: functional, cell-based; procedure, shortened: as §3
[14] = Plasma concentration in balb/c athymic nu/nu mouse at 20 mg/kg, po measured after 5 hrs; format: ADME, organism-based
HCC827 [15] = experiment: Induction of apoptosis in gefitinib resistant human HCC827 cells at 0.1 uM after 72 hrs by annexin V-FITC-propidium iodide staining-based flow cytometry method relative to control; format: functional
Procedure, shortened: (§4)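 HCC827-GR cells treated 72 h, trypsinized, resuspended at 1 × 10^6/mL in binding buffer, stained 30 min at RT in dark with annexin V-FITC and propidium iodide; FACSCalibur flow cytometry (488 nm excitation; 530 nm FITC, 670 nm PI); mean of three wells from a representative experiment.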

HCC827 [16] = experiment: Induction of apoptosis in gefitinib resistant human HCC827 cells at 0.5 uM after 72 hrs by annexin V-FITC-propidium iodide staining-based flow cytometry method relative to control; format: functional; procedure, shortened: as §4
[17] = molecular target: Hepatocyte growth factor receptor (Homo sapiens) (UniProt P08581); experiment: Inhibition of MET in gefitinib resistant human HCC827 cells assessed as decrease in AKT phosphorylation at Ser473 at 0.05 to 0.1 uM after 72 hrs by Western blotting method; procedure, shortened: as §3
HCC827 [18] = experiment: Antitumor activity against gefitinib resistant human HCC827 cells xenografted in balb/c athymic nu/nu mouse assessed as decrease in tumor size at 15 mg/kg/day, po; format: functional, organism-based
Procedure, shortened: (§5)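 Female balb/c nu/nu mice, 4–6 weeks old, given 10^7 HCC827 cells s.c. in 1:1 Matrigel/medium; at 150 mm3 tumors, 3-weekly escalating oral gefitinib (18.7 to 150 mg/kg/day) over 4 months until resistance (>25% regrowth from maximal reduction); then randomized to oral test agent at fixed daily dose; tumor volume (π/6 × larger × smaller²) every other day.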

[19] = molecular target: Hepatocyte growth factor receptor (Homo sapiens) (UniProt P08581); experiment: Inhibition of MET in gefitinib resistant human HCC827 cells assessed as decrease in MAPK44/42 phosphorylation at Thr202/Tyr204 at 0.05 to 0.1 uM after 72 hrs by Western blotting method; procedure, shortened: as §3
[20] = system: Protein smoothened (Homo sapiens), Q99835 [V404M]; experiment: Displacement of [3H]-cyclopamine from SMO V404M mutant in gefitinib resistant human HCC827 cells at 10 uM by scintillation counting
HCC827 [21] = experiment: Antitumor activity against gefitinib resistant human HCC827 cells xenografted in balb/c athymic nu/nu mouse assessed as decrease in tumor size at 20 mg/kg/day, po in presence of gefitinib
HCC827 [22] = experiment: Antitumor activity against gefitinib resistant human HCC827 cells xenografted in balb/c athymic nu/nu mouse assessed as decrease in tumor size at 20 mg/kg/day, po in presence of gefitinib; format: functional, organism-based; procedure, shortened: as §2
HCC827 [23] = experiment: Effect on total AKT levels in gefitinib resistant human HCC827 cells at 0.1 to 0.5 uM after 72 hrs by Western blotting method; format: ADME, cell-based; conditions: hcc827, 72 h; procedure, shortened: as §3
HCC827 [24] = experiment: Downregulation of SMO expression in gefitinib resistant human HCC827 cells at 0.1 to 0.5 uM after 72 hrs by Western blotting method; format: functional, cell-based; procedure, shortened: as §3
HCC827 [25] = experiment: Antitumor activity against gefitinib resistant human HCC827 cells xenografted in balb/c athymic nu/nu mouse assessed as decrease in tumor size at 20 mg/kg/day, po; format: functional, organism-based; procedure, shortened: as §5
HCC827 [26] = experiment: Induction of apoptosis in gefitinib resistant human HCC827 cells at 0.01 to 1 uM after 72 hrs by annexin V-FITC-propidium iodide staining-based flow cytometry method relative to control; format: functional, cell-based; procedure, shortened: as §4
HCC827 [27] = experiment: Effect on total MAPK levels in gefitinib resistant human HCC827 cells at 0.1 to 0.5 uM after 72 hrs by Western blotting method; format: ADME, cell-based; conditions: hcc827, 72 h; procedure, shortened: as §3

Protein smoothened (Homo sapiens, UniProt Q99835, V404M), sequence (Q99835 28-787 V404M limits assumed): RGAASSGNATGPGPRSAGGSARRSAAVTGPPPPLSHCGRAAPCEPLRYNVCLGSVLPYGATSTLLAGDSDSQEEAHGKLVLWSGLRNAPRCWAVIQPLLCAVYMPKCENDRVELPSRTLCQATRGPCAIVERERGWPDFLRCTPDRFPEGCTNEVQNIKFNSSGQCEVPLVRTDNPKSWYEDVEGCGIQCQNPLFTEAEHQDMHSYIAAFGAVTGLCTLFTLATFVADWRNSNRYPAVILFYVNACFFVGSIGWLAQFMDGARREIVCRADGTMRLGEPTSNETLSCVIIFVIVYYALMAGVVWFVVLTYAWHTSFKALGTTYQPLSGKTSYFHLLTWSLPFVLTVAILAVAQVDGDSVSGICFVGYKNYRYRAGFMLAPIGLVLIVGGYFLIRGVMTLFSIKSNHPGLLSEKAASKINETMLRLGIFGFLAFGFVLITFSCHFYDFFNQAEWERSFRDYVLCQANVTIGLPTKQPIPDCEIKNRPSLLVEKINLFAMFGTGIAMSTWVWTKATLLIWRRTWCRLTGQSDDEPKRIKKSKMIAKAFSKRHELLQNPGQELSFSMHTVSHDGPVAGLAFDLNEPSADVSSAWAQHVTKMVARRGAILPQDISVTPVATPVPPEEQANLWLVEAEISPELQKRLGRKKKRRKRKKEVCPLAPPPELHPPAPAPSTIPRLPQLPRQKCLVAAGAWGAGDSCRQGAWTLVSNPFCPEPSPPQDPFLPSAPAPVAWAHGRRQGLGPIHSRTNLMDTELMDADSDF
Hepatocyte growth factor receptor (Homo sapiens), sequence (P08581 whole entry): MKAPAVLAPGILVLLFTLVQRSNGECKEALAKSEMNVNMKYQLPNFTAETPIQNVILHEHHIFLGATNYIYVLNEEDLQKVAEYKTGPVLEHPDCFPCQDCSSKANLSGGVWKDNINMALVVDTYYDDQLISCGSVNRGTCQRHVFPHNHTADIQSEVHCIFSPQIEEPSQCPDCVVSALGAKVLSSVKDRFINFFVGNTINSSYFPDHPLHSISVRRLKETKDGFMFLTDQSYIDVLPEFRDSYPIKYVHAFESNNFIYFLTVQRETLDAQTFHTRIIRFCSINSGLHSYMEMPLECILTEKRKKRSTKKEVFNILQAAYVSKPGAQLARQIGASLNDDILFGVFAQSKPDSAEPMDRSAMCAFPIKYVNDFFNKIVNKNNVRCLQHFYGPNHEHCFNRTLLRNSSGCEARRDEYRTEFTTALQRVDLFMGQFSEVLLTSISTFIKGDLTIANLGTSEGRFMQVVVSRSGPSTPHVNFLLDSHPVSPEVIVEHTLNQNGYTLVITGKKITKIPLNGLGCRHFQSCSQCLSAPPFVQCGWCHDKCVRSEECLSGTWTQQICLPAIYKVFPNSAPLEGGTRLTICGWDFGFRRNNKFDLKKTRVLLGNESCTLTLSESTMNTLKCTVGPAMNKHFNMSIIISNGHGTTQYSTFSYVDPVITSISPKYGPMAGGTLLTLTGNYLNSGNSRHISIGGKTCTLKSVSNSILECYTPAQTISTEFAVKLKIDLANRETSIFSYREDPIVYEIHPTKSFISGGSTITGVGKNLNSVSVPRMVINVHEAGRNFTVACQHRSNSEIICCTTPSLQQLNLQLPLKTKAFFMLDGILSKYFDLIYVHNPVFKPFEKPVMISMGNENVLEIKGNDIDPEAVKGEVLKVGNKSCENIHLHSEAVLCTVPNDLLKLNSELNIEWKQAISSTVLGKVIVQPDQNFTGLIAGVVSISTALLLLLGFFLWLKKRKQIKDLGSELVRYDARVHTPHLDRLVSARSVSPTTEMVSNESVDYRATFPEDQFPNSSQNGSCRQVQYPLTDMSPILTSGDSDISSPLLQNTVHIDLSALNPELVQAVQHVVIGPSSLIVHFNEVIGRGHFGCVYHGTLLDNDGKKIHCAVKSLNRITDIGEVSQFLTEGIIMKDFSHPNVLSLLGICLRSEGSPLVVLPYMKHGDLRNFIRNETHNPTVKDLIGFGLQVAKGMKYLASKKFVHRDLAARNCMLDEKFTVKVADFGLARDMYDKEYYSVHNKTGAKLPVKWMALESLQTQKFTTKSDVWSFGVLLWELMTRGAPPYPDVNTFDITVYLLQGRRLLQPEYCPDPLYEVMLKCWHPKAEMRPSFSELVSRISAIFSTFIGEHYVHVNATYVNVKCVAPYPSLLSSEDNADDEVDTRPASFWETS
Protein smoothened (Homo sapiens), Q99835 [V404M], sequence (Q99835 whole entry V404M): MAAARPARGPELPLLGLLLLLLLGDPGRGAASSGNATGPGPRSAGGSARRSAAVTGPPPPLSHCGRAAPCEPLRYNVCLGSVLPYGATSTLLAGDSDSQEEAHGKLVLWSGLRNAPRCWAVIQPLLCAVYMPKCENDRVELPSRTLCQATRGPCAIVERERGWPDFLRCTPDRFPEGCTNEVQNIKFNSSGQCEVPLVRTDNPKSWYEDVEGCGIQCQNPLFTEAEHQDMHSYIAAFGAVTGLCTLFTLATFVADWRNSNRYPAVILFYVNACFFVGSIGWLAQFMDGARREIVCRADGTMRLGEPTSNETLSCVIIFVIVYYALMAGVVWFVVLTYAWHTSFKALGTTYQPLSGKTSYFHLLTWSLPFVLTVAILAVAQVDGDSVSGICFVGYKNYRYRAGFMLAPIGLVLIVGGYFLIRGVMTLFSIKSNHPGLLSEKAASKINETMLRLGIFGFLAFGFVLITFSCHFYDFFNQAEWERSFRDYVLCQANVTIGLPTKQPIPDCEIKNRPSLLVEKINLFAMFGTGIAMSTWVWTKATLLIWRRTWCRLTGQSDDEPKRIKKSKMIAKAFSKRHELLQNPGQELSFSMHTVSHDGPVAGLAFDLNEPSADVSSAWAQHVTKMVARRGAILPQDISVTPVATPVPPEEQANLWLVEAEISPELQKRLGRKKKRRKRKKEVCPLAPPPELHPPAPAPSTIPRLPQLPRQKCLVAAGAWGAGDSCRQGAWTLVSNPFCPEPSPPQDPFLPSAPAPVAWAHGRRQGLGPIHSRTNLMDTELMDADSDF
Protein smoothened (Homo sapiens, UniProt Q99835), sequence (Q99835 whole entry): as the sequence (Q99835 whole entry V404M) above, with M404V counted along it

Row | Ki (Protein smoothened [1]) [nM] | inhibition [2] [%] | inhibition [3] | inhibition [4] [%] | inhibition [5] | inhibition [20] | Structure (SMILES) | other results
1 | 188 | 10 to 100 | inactive | 25 to 50 | Dose-dependent effect | – | COc1cc2ncnc(Oc3cccc(NC(=O)Nc4cc(C(C)(C)C(F)(F)F)on4)c3)c2cc1OC [CEP-32496] | –
2 | 53.1 | 10 to 100 | inactive | 25 to 50 | Dose-dependent effect | – | Cn1cnc(-c2cc3nccc(Oc4ccc(NC(=S)NC(=O)Cc5ccccc5)cc4F)c3s2)c1 | Activity (HCC827 [6]): Active; inhibition (Homo sapiens): Active; inhibition [7]: Active; Ki (Protein smoothened [8]): 41.7 nM; Activity (HCC827 [9]): Non-Toxic; Activity (HCC827 [10]): Non-Toxic; Activity (HCC827 [11]): Active; Activity (HCC827 [12]): Dose-dependent effect; IC50 (HCC827 [12]): 80 nM; Activity (HCC827 [13]): Active; concentration at 5 h [14]: 800 nM; Activity (HCC827 [15]): 62%; Activity (HCC827 [16]): 84%; inhibition [17]: Active; Activity (HCC827 [18]): Active; inhibition [19]: Active
3 | 46.2 | 10 to 100 | inactive | 25 to 50 | Dose-dependent effect | – | CSc1cccc(Nc2ncc3cc(-c4c(Cl)cccc4Cl)c(=O)n(C)c3n2)c1 | –
4 | 87.6 | 10 to 100 | inactive | 25 to 50 | Dose-dependent effect | – | Cc1ccc(F)c(NC(=O)Nc2ccc(-c3cccc4[nH]nc(N)c34)cc2)c1 [LINIFANIB] | –
5 | 50.4 | 10 to 100 | inactive | 25 to 50 | Dose-dependent effect | – | Cc1ccc(NC(=O)CN2C(=O)/C(=N/NC(=O)c3cc(Br)ccc3O)c3ccccc32)cc1 | –
6 | – | – | – | – | – | inactive | CC(C)(O)CC(=O)NCCn1ccc2ncnc(Nc3ccc(Oc4cccc(C(F)(F)F)c4)c(Cl)c3)c21 | –
7 | 168 | 10 to 100 | inactive | 25 to 50 | Dose-dependent effect | – | O=C(NNC(=O)c1ccc([N+](=O)[O-])cc1)C(=O)c1c[nH]c2ccccc12 | –
8 | – | – | – | – | – | inactive | Cc1cccc(C(=O)Nc2ccc(C(=O)NNC3C(=O)Nc4ccccc43)cc2)c1 (stereo not given) | –
9 | 46.5 | 10 to 100 | inactive | 25 to 50 | Dose-dependent effect | – | CCN1CCN(c2ccc(Nc3cc(N(C)C(=O)Nc4c(Cl)c(OC)cc(OC)c4Cl)ncn3)cc2)CC1 [INFIGRATINIB] | –
10 | 66.8 | 10 to 100 | inactive | 25 to 50 | Dose-dependent effect | – | COc1cc2c(Oc3ccc(NC(=O)C4(C(=O)Nc5ccc(F)cc5)CC4)cc3F)ccnc2cc1OCCCN1CCOCC1 [FORETINIB] | Activity (HCC827 [21]): Active; Ki (Protein smoothened [8]): 59.7 nM; Activity (HCC827 [22]): Active; Activity (HCC827 [12]): Dose-dependent effect; IC50 (HCC827 [12]): 500 nM; Activity (HCC827 [23]): Non-Toxic; Activity (HCC827 [24]): Active; Activity (HCC827 [25]): Active; Activity (HCC827 [26]): Active; Activity (HCC827 [27]): Non-Toxic
11 | – | – | – | – | – | inactive | CCOc1ccn(-c2ccc(F)cc2)c(=O)c1C(=O)Nc1ccc(Oc2ccnc(N)c2Cl)c(F)c1 | –
12 | – | – | – | – | – | inactive | O=C(CCCCCC(=O)N/N=C/c1cc2c(cc1[N+](=O)[O-])OCO2)N/N=C/c1cc2c(cc1[N+](=O)[O-])OCO2 | –

Source: ChEMBL document CHEMBL4038343, “Dual MET and SMO Negative Modulators Overcome Resistance to EGFR Inhibitors in Human Nonsmall Cell Lung Cancer” (J Med Chem, 2017)
